Screening data: PubChem BioAssay, several laboratories
Runt-CBFb FRET: inhibitors of human RUNX1 Runt domain binding to CBFb; Q01196+Q13951; Cerulean-Runt/Venus-CBFb FRET ratio 530/480, 1 h; inhibition, % at 20 µM; actives 0.46% (n = 220,000); AID 1496;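 active = inhibition over about 50% at 20 µM in the single-dose screen, limit read from the data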
Target sequence (Q01196 whole entry, looked up, the tested form may be a part): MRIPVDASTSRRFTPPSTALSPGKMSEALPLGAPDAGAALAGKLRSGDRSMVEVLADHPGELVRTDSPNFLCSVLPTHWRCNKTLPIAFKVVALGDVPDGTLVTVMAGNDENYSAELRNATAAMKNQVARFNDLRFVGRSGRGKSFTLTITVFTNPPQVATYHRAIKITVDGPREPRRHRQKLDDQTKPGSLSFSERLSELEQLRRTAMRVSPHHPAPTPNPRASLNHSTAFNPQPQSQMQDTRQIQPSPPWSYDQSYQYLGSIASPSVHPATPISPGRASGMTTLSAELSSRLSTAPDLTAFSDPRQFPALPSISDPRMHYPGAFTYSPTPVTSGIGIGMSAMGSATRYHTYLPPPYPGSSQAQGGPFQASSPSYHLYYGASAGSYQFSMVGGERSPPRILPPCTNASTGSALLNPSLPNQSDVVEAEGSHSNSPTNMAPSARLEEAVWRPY
Target sequence (Q13951 whole entry, looked up, the tested form may be a part): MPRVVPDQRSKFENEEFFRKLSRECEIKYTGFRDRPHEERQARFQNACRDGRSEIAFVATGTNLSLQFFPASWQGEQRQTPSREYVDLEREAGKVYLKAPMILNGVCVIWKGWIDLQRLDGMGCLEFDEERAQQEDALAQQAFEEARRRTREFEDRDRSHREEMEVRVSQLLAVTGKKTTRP
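Assay system: Cerulean-tagged RUNX1 Runt domain (FRET donor) fusion protein / Amount: 100 nM each of Venus-CBFb and Cerulean-Runt domain / Medium: Tris buffer pH 7.5 with salts and BSA / Also added: Venus-CBFb 100 nM / Schedule: 1 h complex formation plus 1 h compound treatment, room temperature / Signal: FRET fluorescence / Read-out: loss of energy transfer signal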
RanGTP-Imp inh: disruptors of Ran-importin-beta complex formation – biochemical, FRET, CFP-Ran, YFP-importin-beta, homogeneous, primary screen | cell-free CFP-Ran/YFP-importin-beta FRET ratio | inhibition, % (no concentration beside the values) | actives 1.1% (n = 300,000);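 active = more than half of the replicate wells show a fall in the fluorescence ratio signal beyond about 16%, limit read from the data, passing the limit was not always enough; inconclusive = exactly half of the replicate wells pass the set limit; inactive = fewer than half of replicates pass the limit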
Hck Nef HTS: inhibitors of human Hck kinase activated by Nef. actives 0.68% (n = 220,000). P08631. AID 463187. inhibition, % at 20 µM. Recombinant Hck-YEEI plus Nef, Z-Lyte FRET kinase assay;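 active = Hck-Nef kinase inhibition above about 50%, limit read from the data; inactive = inhibition below that limit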
Runt-SMMHC FRET: blocks binding of human RUNX1 Runt domain to CBFb-SMMHC. Q01196+Q13951. Cerulean-Runt/Venus-CBFb-SMMHC FRET ratio 530/480, 1 h. inhibition, % at 20 µM. actives 0.74% (n = 220,000). AID 1434;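 active = mean inhibition across duplicate retests at 20 µM reaching about 50%, limit read from the data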;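 also: inhibitors lower the FRET ratio by blocking Runt binding to CBFb-SMMHC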
Large screens that a line does not name were inactive. Compounds with a hit are over-represented: about 1.7% of the library has one in this group of screens.

CCNC(=O)c1c(O)c2ccccc2[nH]c1=O	RanGTP-Imp inh 96
O=C(CSc1nnc(Cc2ccccc2)o1)c1cc(F)ccc1F	none
Cc1ccc(NC(=O)COC(=O)c2ccc3c(c2)OCO3)c(C)c1	none
CCOC(=O)c1c2ccccc2[n+]([O-])n1CCO	none (no result: Runt-CBFb FRET, Hck Nef HTS, Runt-SMMHC FRET)
CCOC(=O)c1cc(C#N)c(SCc2cccc3ccccc23)nc1C	none
O=C(O)c1ccc2oc(=O)c(S(=O)(=O)c3ccccc3)cc2c1	none (no result: Runt-CBFb FRET, Hck Nef HTS, Runt-SMMHC FRET)
CN1C(=O)/C(=C/C=C2\SCCN2C)SC1=S	none
Cc1onc(-c2ccccc2)c1C(=O)/C=C/N(C)C	RanGTP-Imp inh 17
Cc1ccc(/C(N)=N/OC(=O)N2CCOCC2)cc1	Runt-CBFb FRET 74
COc1cccc(/C(O)=C/c2nc3ccc(C(=O)NCCc4cccc(C)c4)cc3[nH]c2=O)c1	RanGTP-Imp inh 43
CCOC(=O)c1c(NC(=O)CSc2nc3ccc(OC)cc3[nH]2)sc2c1CC(C)(C)NC2(C)C	none (no result: Runt-CBFb FRET, Hck Nef HTS, Runt-SMMHC FRET)
CCC(=O)NN1CCN(c2ccncc2S(=O)(=O)N2CCCCC2)CC1	none (no result: Runt-CBFb FRET, Hck Nef HTS, Runt-SMMHC FRET)
CCN(C(=O)Cn1cnc2cc([N+](=O)[O-])ccc2c1=O)C1CCS(=O)(=O)C1 (centres undefined)	RanGTP-Imp inh 13.8
N=c1oc2c3c4c(cc2cc1C(=O)Nc1ccccc1)CCCN4CCC3	RanGTP-Imp inh 133, Runt-SMMHC FRET 61
Cc1onc(-c2ccccc2)c1C(=O)Nc1sc2c(c1C(N)=O)CCC2	RanGTP-Imp inh 51
N#CC1(C#N)CC(C=O)=C(N)C1(C#N)CC(=O)c1ccc(F)cc1 (centres undefined)	RanGTP-Imp inh 32.9, Runt-SMMHC FRET 51.0
CSc1cc(C)c(OCC(=O)Nc2c(C)nn(C)c2C)c(C)c1	none (no result: Runt-CBFb FRET, Hck Nef HTS, Runt-SMMHC FRET)
CCC(=O)Nc1cccc(NC(=O)CSc2nc3c(c(=O)n(C)c(=O)n3C)n2C)c1	none (no result: Runt-CBFb FRET, Hck Nef HTS, Runt-SMMHC FRET)
CCOC(=O)N1CCC(=NNC(=O)c2ccc(O)cc2)CC1	none
CCCCOc1ccccc1C1C(C(=O)OC)=C(C)N(C)C(C)=C1C(=O)OC	none
CCOC(=O)c1c(NC(=O)c2ccco2)n(C2CCCCC2)c2nc3ccccc3nc12	RanGTP-Imp inh 79
CCN(CC)CCCNc1nc2cc(OC)c(OC)cc2c2nc(-c3ccccc3)nn12	RanGTP-Imp inh 50
CCN1CCc2c(sc(NC(=S)NC(=O)c3ccc(Cl)cc3)c2C(N)=O)C1	Runt-CBFb FRET 119, RanGTP-Imp inh 81, Runt-SMMHC FRET 60
COc1ccc2nc(-c3ccc(F)cc3)sc2c1	none (no result: Runt-CBFb FRET, Hck Nef HTS, Runt-SMMHC FRET)
Cc1cc([N+](=O)[O-])c(C)cc1-c1ccc(/C=N/NC(=O)Cn2nnnc2N)o1	Hck Nef HTS 53.2
CCCOc1ccc(C2C3=C(CCCC3=O)N(CC(=O)O)C3=C2C(=O)CCC3)cc1OCC	none (no result: Runt-CBFb FRET, Hck Nef HTS, Runt-SMMHC FRET)
COc1ccc(C(=O)N/N=C/c2ccc(OC)c(COc3ccc(F)cc3F)c2)cc1	none (no result: Runt-CBFb FRET, Hck Nef HTS, Runt-SMMHC FRET)
CCCC(=O)Nc1nn(C)c2nc3c(C)cccc3cc12	RanGTP-Imp inh 31
Cc1noc(C)c1C(=O)Nc1sc(C)c(-c2ccccc2)c1C#N	RanGTP-Imp inh 110
O=C(CNC(=O)c1cccc(F)c1)N/N=C/c1cccc([N+](=O)[O-])c1	none
Clc1ccccc1C1=CC(c2ccco2)n2ncnc2N1 (centres undefined)	RanGTP-Imp inh 43
CCN1CCN(S(=O)(=O)c2ccc(C(=O)Nc3sc4c(c3C(N)=O)CCN(CC)C4)cc2)CC1	RanGTP-Imp inh 58 (no result: Runt-CBFb FRET, Hck Nef HTS, Runt-SMMHC FRET)
CCN(CC(=O)Nc1c(F)cccc1F)C(=O)c1cc(C)nc2ccccc12	none (no result: Runt-CBFb FRET, Hck Nef HTS, Runt-SMMHC FRET)
CC(=O)c1sc2nc(-c3ccc(C)cc3)c3c(c2c1N)CCCC3	RanGTP-Imp inh 66
Cc1cc(NC(=O)c2ccccc2Cl)ccc1NC(=O)c1ccccc1Cl	none (no result: Runt-CBFb FRET, Hck Nef HTS, Runt-SMMHC FRET)
C=CCSC1=N/C(=C\c2ccc3c(c2)OCO3)C(=O)S1	none
Cc1ccc2sc3ccc(NC(=O)c4ccccc4Cl)cc3c(=O)c2c1	RanGTP-Imp inh 114, Runt-SMMHC FRET 101
CCOC(=O)CC1COCCN1Cc1cn(C)nc1-c1ccccc1F (centres undefined)	none
CC(C)=NNC(=O)c1c(O)c2ccccc2[nH]c1=O	none
O=C(O)CC1NC(=O)N(c2ccccc2)C1=O (centres undefined)	RanGTP-Imp inh 45
Cc1c(CC(=O)N2CCN(C(=O)C3COc4ccccc4O3)CC2)c(=O)oc2cc(O)cc(O)c12 (centres undefined)	none (no result: Runt-CBFb FRET, Hck Nef HTS, Runt-SMMHC FRET)
CCCn1nc(NC(C)=O)c2cc3cccc(C)c3nc21	RanGTP-Imp inh 69 (no result: Runt-CBFb FRET, Hck Nef HTS, Runt-SMMHC FRET)
O=C(Nc1ccc(Cl)c(Cl)c1)Nc1nnc(-c2ccncc2)s1	Hck Nef HTS 56 (not shown: RanGTP-Imp inh)
